The target of test [1] is T1, Prostaglandin E2 receptor EP1 subtype (Mus musculus, UniProt P35375).
T1 sequence (P35375 whole entry): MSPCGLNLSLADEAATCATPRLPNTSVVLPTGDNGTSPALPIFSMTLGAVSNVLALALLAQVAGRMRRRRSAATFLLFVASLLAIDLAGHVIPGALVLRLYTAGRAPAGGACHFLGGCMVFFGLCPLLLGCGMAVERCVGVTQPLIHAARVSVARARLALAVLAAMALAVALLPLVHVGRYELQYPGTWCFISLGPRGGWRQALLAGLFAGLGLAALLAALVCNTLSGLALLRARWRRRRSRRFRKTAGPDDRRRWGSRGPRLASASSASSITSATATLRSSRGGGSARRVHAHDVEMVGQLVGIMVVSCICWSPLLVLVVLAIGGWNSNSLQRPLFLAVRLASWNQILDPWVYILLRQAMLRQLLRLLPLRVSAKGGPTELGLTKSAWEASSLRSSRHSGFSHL
The experiment in a line: Displacement of [3H]PGE2 from mouse EP1 receptor expressed in CHO cell membrane. The test is classed as cell membranes.

The target in test [2] is Prostaglandin E2 receptor EP4 subtype (Mus musculus, UniProt P32240). The experiment in a line: Displacement of [3H]PGE2 from mouse EP4 receptor expressed in CHO cell membrane. The test is classed as cell membranes. In general terms: Loss of bound radioactivity is the signal in a displacement assay; it reports binding, not function.
Chain of Prostaglandin E2 receptor EP4 subtype (P32240 whole entry): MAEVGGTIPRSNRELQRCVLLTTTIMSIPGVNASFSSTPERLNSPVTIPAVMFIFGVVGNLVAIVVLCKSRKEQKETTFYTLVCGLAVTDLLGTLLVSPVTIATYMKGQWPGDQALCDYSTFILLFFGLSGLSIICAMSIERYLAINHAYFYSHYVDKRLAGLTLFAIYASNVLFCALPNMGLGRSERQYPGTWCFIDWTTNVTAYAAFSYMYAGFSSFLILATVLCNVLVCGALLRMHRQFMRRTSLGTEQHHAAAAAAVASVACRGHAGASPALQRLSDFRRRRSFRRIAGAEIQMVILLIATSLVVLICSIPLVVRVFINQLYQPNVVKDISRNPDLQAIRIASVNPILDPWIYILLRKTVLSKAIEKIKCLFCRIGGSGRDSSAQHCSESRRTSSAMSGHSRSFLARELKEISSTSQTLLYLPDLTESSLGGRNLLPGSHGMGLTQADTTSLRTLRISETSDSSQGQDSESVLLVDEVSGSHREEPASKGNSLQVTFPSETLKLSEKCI
Test [3] addresses Prostaglandin E2 receptor EP2 subtype (Mus musculus, UniProt Q62053). The experiment in a line: Displacement of [3H]PGE2 from mouse EP2 receptor expressed in CHO cell membrane. The test is classed as cell membranes.
Test [4] concerns Rattus norvegicus. Briefly: Inhibition of PGE2-induced uterine contraction in intraduodenally dosed pregnant rat at 0.3 mg/kg. Type of test: functional. The following applies: route intraduodenal. In outline:
(§1)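 Pregnant rats with uterine pressure recorded by transducer. Once spontaneous motility was stable, compound in 0.5% methylcellulose (5 mL/kg) or vehicle given intraduodenally. PGE2 given iv 30 min later.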

Test [5] deals with Rattus norvegicus. The experiment in a line: Inhibition of PGE2-induced uterine contraction in intraduodenally dosed pregnant rat at 1 mg/kg. Type of test: functional. The note with it: route intraduodenal. Put shortly:
as §1

Test [6] addresses T2, Prostaglandin E2 receptor EP3 subtype (Mus musculus, UniProt P30557).
T2 sequence (P30557 whole entry): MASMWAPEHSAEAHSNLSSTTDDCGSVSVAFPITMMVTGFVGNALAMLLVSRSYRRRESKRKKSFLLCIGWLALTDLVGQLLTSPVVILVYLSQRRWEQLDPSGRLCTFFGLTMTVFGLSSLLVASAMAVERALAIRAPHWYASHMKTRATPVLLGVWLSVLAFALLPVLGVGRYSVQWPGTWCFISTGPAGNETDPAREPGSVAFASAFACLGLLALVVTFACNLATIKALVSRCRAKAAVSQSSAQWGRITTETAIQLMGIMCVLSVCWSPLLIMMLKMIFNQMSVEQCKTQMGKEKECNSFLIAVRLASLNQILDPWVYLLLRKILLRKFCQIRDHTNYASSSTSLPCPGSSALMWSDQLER
The experiment in a line: Antagonist activity at mouse EP3 receptor expressed in CHO cells assessed as inhibition of PGE2-induced increase intracellular calcium level in presence of 1% BSA by fluorimetry. Type of test: functional, cell-based. Put shortly:
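CHO cells expressing mouse EP3 seeded at 1 × 10⁴ cells/well and grown two days in 10% FBS/αMEM (37 °C, 5% CO2). Loaded 1 h with Fura 2/AM, indomethacin and 2.5 mM probenecid, rinsed, then held 1 h dark at room temperature in HBSS with 1% BSA and 10 mM HEPES. Compound added with 10 nM PGE2. Ca²⁺ read at 340/380 nm excitation, 500 nm emission; % inhibition relative to the PGE2 response without compound.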
Background: Calcium flux is commonly read through the fluorescence of an indicator in the cells.

Test [7] addresses T2, Prostaglandin E2 receptor EP3 subtype. The experiment in a line: Displacement of [3H]PGE2 from mouse EP3 receptor expressed in CHO cell membrane. Type of test: cell membranes.

Chain of Prostaglandin E2 receptor EP2 subtype (Q62053 whole entry): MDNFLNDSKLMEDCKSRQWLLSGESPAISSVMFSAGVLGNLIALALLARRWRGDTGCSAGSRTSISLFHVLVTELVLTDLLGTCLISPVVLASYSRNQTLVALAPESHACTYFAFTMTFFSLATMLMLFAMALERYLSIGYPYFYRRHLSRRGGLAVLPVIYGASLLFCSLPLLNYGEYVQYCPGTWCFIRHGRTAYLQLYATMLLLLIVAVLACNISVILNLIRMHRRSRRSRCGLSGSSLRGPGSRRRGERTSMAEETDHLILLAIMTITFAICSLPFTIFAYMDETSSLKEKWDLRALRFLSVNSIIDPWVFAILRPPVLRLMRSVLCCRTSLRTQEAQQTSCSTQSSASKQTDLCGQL

As to `Cc1cc(C(CC(C)C)NC(=O)c2cc(COc3ccccc3)ccc2CCC(=O)O)ccc1F` (configuration not stated), the Ki – broadly, the equilibrium dissociation constant of an inhibitor or competing ligand from its target – in test [1] was greater than 10000 nM; in test [2], 630 nM; in test [3] it was greater than 10000 nM; in test [7], 0.16 nM. For the same compound, 0.3 mg/kg produced 31% inhibition in vivo in the test on Rattus norvegicus [4]. Further, the inhibition in vivo (as a rule, the percentage by which the read-out fell short of the control) at 1 mg/kg with Rattus norvegicus [5] amounted to 73%. Further, in test [6], the 50% inhibitory concentration (IC50) (commonly the concentration that inhibits the measured activity by half) is 18 nM.

The record behind these values is ChEMBL document CHEMBL1157546, “3-(2-Aminocarbonylphenyl)propanoic acid analogs as potent and selective EP3 receptor antagonists. part 2: optimization of the side chains to improve in vitro and in vivo potencies” (Bioorg Med Chem, 2010).
